# From ChEMBL document CHEMBL1140862, “Berberine analogues as a novel class of the low-density-lipoprotein receptor up-regulators: synthesis, structure-activity relationships, and cholesterol-lowering efficacy” (J Med Chem, 2009)
# The source made the active and inactive calls. The rule behind the calls is not given here.
# Columns and labels:
# Rattus norvegicus [1] = test: Reduction of blood cholesterol level in hyperlipidemic Sprague-Dawley rat at 100 mg/kg, po daily twice for 17 days relative to control; type: functional; design: scale not given: the % may be the effect or the level left
# Summary of the method: (§1)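 Hyperlipidemic Sprague-Dawley rats (HFHC diet 8 weeks) untreated (n = 6) or gavaged twice daily with saline suspension at 100 or 300 (mg/kg)/day (n = 8 each) for 17 days; fasted tail-snip blood at end point; total cholesterol and LDL-c by commercial kits, relative to untreated control.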
# Mus musculus [2] = test: Acute toxicity in po dosed Kunming mouse assessed as lung damage upto 5000 mg/kg, po after 14 days by hematoxylin and eosin staining; type: organism-based; design: dose 5000 mg/kg, route oral; conditions: in vivo, 336 h
# Summary of the method: (§2)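 Male Kunming mice (19 ± 1 g), six per group, given a single oral dose of saline (control) or compound at 250, 1000 or 5000 mg/kg. Animals weighed daily and monitored 14 days. Then sacrificed; liver, kidney, heart, lung, brain and colon fixed in 10% formaldehyde at room temperature and examined by H&E histology.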
# Rattus norvegicus [3] = test: Reduction of blood low density lipoprotein cholesterol level in hyperlipidemic Sprague-Dawley rat at 100 mg/kg, po daily twice; type: functional, organism-based; design: dose 100 mg/kg; conditions: TDE = time-dependent effect
# Mus musculus [4] = test: Acute toxicity in Kunming mouse assessed as change in body weight at 250 mg/kg, po; type: organism-based; design: dose 250 mg/kg, route oral; conditions: in vivo; summary of the method: as §2
# Mus musculus [5] = test: Acute toxicity in Kunming mouse assessed as change in body weight at 1000 mg/kg, po; type: organism-based; design: dose 1000 mg/kg, route oral; conditions: in vivo; summary of the method: as §2
# Mus musculus [6] = test: Acute toxicity in po dosed Kunming mouse after 14 days; type: organism-based; conditions: in vivo, 336 h; summary of the method: as §2
# Rattus norvegicus [7] = test: Reduction of blood low density lipoprotein cholesterol level in hyperlipidemic Sprague-Dawley rat at 100 mg/kg, po daily twice for 30 days relative to control; type: functional; design: scale not given: the % may be the effect or the level left
# Summary of the method: (§3)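 Male Sprague-Dawley rats on HFHC diet 8 weeks, then saline suspension by gavage at 100 (mg/kg)/day, twice daily, 30 days (n = 8; untreated HFHC n = 6; normal-diet controls). Fasted tail-snip blood at end point; total cholesterol and LDL-c by commercial kits; percent reduction versus untreated HFHC control; mean ± SEM.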
# Rattus norvegicus [8] = test: Induction of LDLR mRNA expression in hyperlipidemic Sprague-Dawley rat liver at 300 mg/kg, po daily twice for 17 days by RT-PCR relative to control; type: functional
# Summary of the method: (§4)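 Hyperlipidemic male Sprague-Dawley rats (HFHC diet 8 weeks) untreated (n = 6) or gavaged twice daily with saline suspension at 100 or 300 (mg/kg)/day (n = 8 each) for 17 days. Liver total RNA, real-time RT-PCR for LDLR, GAPDH-normalized, fold of HFHC group (=1); mean ± SE, one-way ANOVA.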
# Rattus norvegicus [9] = test: Toxicity in hyperlipidemic Sprague-Dawley rat assessed as food intake reduction at 100 mg/kg, po daily twice for 30 days; type: organism-based; design: dose 100 mg/kg, route oral; conditions: in vivo, 720 h
# Summary of the method: (§5)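 Hyperlipidemic Sprague-Dawley rats (HFHC diet 8 weeks) gavaged with saline suspension, 100 (mg/kg)/day twice daily, 30 days. Body weight and food intake monitored; fasted blood before and after treatment assayed with commercial kits for AST, ALT, BUN and creatinine; mean and sd.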
# Rattus norvegicus [10] = test: Reduction of blood cholesterol level in hyperlipidemic Sprague-Dawley rat at 100 mg/kg, po daily twice for 30 days relative to control; type: functional; design: scale not given: the % may be the effect or the level left; summary of the method: as §3
# Rattus norvegicus [11] = test: Toxicity in hyperlipidemic Sprague-Dawley rat assessed as weight loss at 100 mg/kg, po daily twice for 30 days; type: organism-based; design: dose 100 mg/kg, route oral; conditions: in vivo, 720 h; summary of the method: as §5
# Mus musculus [12] = test: Acute toxicity in Kunming mouse assessed as brain damage upto 5000 mg/kg, po after 14 days by hematoxylin and eosin staining; type: organism-based; design: dose 5000 mg/kg, route oral; conditions: in vivo, 336 h; summary of the method: as §2
# Mus musculus [13] = test: Reduction of blood cholesterol level in hyperlipidemic C57BL/6J mouse at 100 mg/kg, po daily twice for 21 days relative to control; type: functional; design: scale not given: the % may be the effect or the level left
# Summary of the method: (§6)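 Male C57BL/6J mice fed HFHC diet 8 weeks, then gavaged twice daily (0.2 mL saline suspension) at 100 (mg/kg)/day for 21 days (n = 8; untreated n = 6). Fasted tail-snip blood; total cholesterol and LDL-c by commercial kits relative to untreated control.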
# Rattus norvegicus [14] = test: Toxicity in hyperlipidemic Sprague-Dawley rat assessed as liver and kidney function abnormalities at 100 mg/kg, po daily twice for 30 days; type: organism-based; design: dose 100 mg/kg, route oral; conditions: in vivo, 720 h; summary of the method: as §5
# Rattus norvegicus [15] = test: Reduction of blood cholesterol level in hyperlipidemic Sprague-Dawley rat at 100 mg/kg, po daily twice; type: functional, organism-based; design: dose 100 mg/kg; conditions: TDE = time-dependent effect
# Mus musculus [16] = test: Acute toxicity in Kunming mouse assessed as kidney damage upto 5000 mg/kg, po after 14 days by hematoxylin and eosin staining; type: organism-based; design: dose 5000 mg/kg, route oral; conditions: in vivo, 336 h; summary of the method: as §2
# HepG2 [17] = test: Induction of LDLR protein expression in human HepG2 cells at 10 ug/mL after 12 hrs by flow cytometry; type: functional, cell-based
# Summary of the method: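 HepG2 cells in LPDS medium treated 12 h with 10 µg/mL compound, detached, fixed in 2% paraformaldehyde at 4 °C overnight, blocked, stained on ice 1 h with rabbit polyclonal anti-LDLR (1:25), then FITC goat anti-rabbit IgG (1:50) 30 min; normal rabbit IgG background control; cell-surface fluorescence by flow cytometry.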
# Rattus norvegicus [18] = test: Induction of LDLR mRNA expression in hyperlipidemic Sprague-Dawley rat liver at 100 mg/kg, po daily twice for 17 days by RT-PCR relative to control; type: functional, organism-based; design: dose 100 mg/kg; summary of the method: as §4
# Mus musculus [19] = test: Acute toxicity in Kunming mouse assessed as heart damage upto 5000 mg/kg, po after 14 days by hematoxylin and eosin staining; type: organism-based; design: dose 5000 mg/kg, route oral; conditions: in vivo, 336 h; summary of the method: as §2
# Mus musculus [20] = test: Acute toxicity in Kunming mouse assessed as colon damage upto 5000 mg/kg, po after 14 days by hematoxylin and eosin staining; type: organism-based; design: dose 5000 mg/kg, route oral; conditions: in vivo, 336 h; summary of the method: as §2
# Mus musculus [21] = test: Reduction of blood low density lipoprotein cholesterol level in hyperlipidemic C57BL/6J mouse at 100 mg/kg, po daily twice for 21 days relative to control; type: functional; design: scale not given: the % may be the effect or the level left; summary of the method: as §6
# Rattus norvegicus [22] = test: Reduction of blood cholesterol level in hyperlipidemic Sprague-Dawley rat at 300 mg/kg, po daily twice for 17 days relative to control; type: functional; design: scale not given: the % may be the effect or the level left; summary of the method: as §1
# Rattus norvegicus [23] = test: Reduction of blood low density lipoprotein cholesterol level in hyperlipidemic Sprague-Dawley rat at 100 mg/kg, po daily twice for 17 days relative to control; type: functional; design: scale not given: the % may be the effect or the level left; summary of the method: as §1
# HepG2 [24] = test: Induction of LDLR mRNA expression in human HepG2 cells after 12 hrs by RT-PCR assay relative to untreated control; type: functional
# Summary of the method: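 HepG2 cells kept in RPMI-1640 with 10% FBS, moved 24 h before dosing to 10% LPDS, then at ~80% confluence to RPMI-1640 with 0.5% LPDS plus compound (5.0 µg/mL in table; concentrations as indicated in figure), 12 h, 37 °C. Total RNA reverse-transcribed, TaqMan real-time PCR, comparative CT method with GAPDH reference; fold of untreated cells (=1); mean of three experiments.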
# Mus musculus [25] = test: Acute toxicity in Kunming mouse assessed as liver damage upto 5000 mg/kg, po after 14 days by hematoxylin and eosin staining; type: organism-based; design: dose 5000 mg/kg, route oral; conditions: in vivo, 336 h; summary of the method: as §2
# Rattus norvegicus [26] = test: Reduction of blood low density lipoprotein cholesterol level in hyperlipidemic Sprague-Dawley rat at 300 mg/kg, po daily twice for 17 days relative to control; type: functional; design: scale not given: the % may be the effect or the level left; summary of the method: as §1
# Rattus norvegicus [27] = test: Induction of HMG-CoA reductase mRNA expression in hyperlipidemic Sprague-Dawley rat liver at 100 mg/kg, po daily twice for 30 days by RT-PCR; type: functional, organism-based; design: dose 100 mg/kg
# Summary of the method: (§7)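 Male Sprague-Dawley rats (180 ± 10 g) fed HFHC diet (2% cholesterol, 10% yolk powder, 15% lard, 0.2% sodium cholate) 8 weeks, then gavaged with compound suspended in saline, 100 (mg/kg)/day, twice daily, 30 days (n = 8; untreated n = 6). Liver RNA, TaqMan real-time RT-PCR, comparative CT with GAPDH; fold of untreated HFHC control.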
# Mus musculus [28] = test: Induction of LDLR mRNA expression in hyperlipidemic C57BL/6J mouse liver at 100 mg/kg, po daily twice for 21 days by RT-PCR relative to control; type: functional
# Summary of the method: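 Male C57BL/6J mice (21 ± 2 g) fed HFHC diet 8 weeks, then gavaged twice daily with saline suspension at 100 (mg/kg)/day for 21 days (n = 8; untreated n = 6). Liver LDLR mRNA by TaqMan real-time RT-PCR, comparative CT with GAPDH, relative to untreated control.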
# Rattus norvegicus [29] = test: Induction of LDLR mRNA expression in hyperlipidemic Sprague-Dawley rat liver at 100 mg/kg, po daily twice for 30 days by RT-PCR relative to control; type: functional; summary of the method: as §7
smiles,measurement,setting,value
COc1cc2cc3[n+](cc2cc1OC)CCc1cc2c(cc1-3)OCO2.[Cl-] [PSEUDOBERBERINE],Activity,Rattus norvegicus [1],28.5%
same,Activity,Mus musculus [2],Non-toxic
same,Activity,Rattus norvegicus [3],tde
same,Activity,Mus musculus [4],Non-toxic
same,Activity,Mus musculus [5],Non-toxic
same,Activity,Mus musculus [6],Non-toxic
same,Activity,Rattus norvegicus [7],49.4%
same,fold change (FC),Rattus norvegicus [8],4.8
same,Activity,Rattus norvegicus [9],Non-toxic
same,Activity,Rattus norvegicus [10],42.6%
same,Activity,Rattus norvegicus [11],Non-toxic
same,Activity,Mus musculus [12],Non-toxic
same,Activity,Mus musculus [13],29.7%
same,Activity,Rattus norvegicus [14],Non-toxic
same,Activity,Rattus norvegicus [15],tde
same,Activity,Mus musculus [16],Non-toxic
same,Activity,HepG2 [17],Active
same,Activity,Rattus norvegicus [18],Active
same,Activity,Mus musculus [19],Non-toxic
same,Activity,Mus musculus [20],Non-toxic
same,Activity,Mus musculus [21],39%
same,Activity,Rattus norvegicus [22],46.3%
same,Activity,Rattus norvegicus [23],31%
same,fold change (FC),HepG2 [24],3.5
same,Activity,Mus musculus [25],Non-toxic
same,Activity,Rattus norvegicus [26],53.6%
same,Activity,Rattus norvegicus [27],inactive
same,fold change (FC),Mus musculus [28],3.2
same,fold change (FC),Rattus norvegicus [29],2.9
